The data set can be described thus: Toxicity liver stage against HepG2, at 10uM. The data set is classed as cell-based. On the set-up: test concentration 10 uM, cell line HepG2-A16-CD81EGFP. Conditions: human, HepG2-A16-CD81EGFP cells; read-out: INHIBITION
Put shortly:
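Uninfected HepG2-A16-CD81EGFP cells, 3 × 10^3 per well, 1536-well, plated on prespotted compound at 10 μM final, parasite-free screening media added to match infected plates; puromycin 10 μM positive, DMSO 0.5% negative; run in parallel with 48 h PbLuc assay at 37 °C, 5% CO2; viability by CellTiter-Glo luminescence, normalized to controls.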

From ChEMBL document CHEMBL4513216, “Probing the Open Global Health Chemical Diversity Library for Multistage-Active Starting Points for Next-Generation Antimalarials” (ACS Infect Dis, 2020) come the findings set out here.

Consider `CC(=O)Nc1ncc(S(=O)(=O)N2CCOCC2)s1`, for which the cytotoxicity at 10 µM is 4.81%.

Turning to `Cc1csc(C(=O)N2CCC(S(C)(=O)=O)C2)c1` (stereo not given), the cytotoxicity at 10 µM was -5.21%.

In the case of `CCc1ncc(C(=O)N2CCOCC2c2c(C)n[nH]c2C)s1` (stereo not given), the cytotoxicity at 10 µM was -5.61%.

`CCN1CC2(CC1=O)CN(Cc1cccs1)CCN(C(=O)C(C)C)C2` (stereo not given): the cytotoxicity at 10 µM was -13.9%.

As for `Cc1ccccc1CN(CCN(C)C)Cc1ccc(O)c(C(=O)O)c1`, the cytotoxicity at 10 µM was 0.935%.

For the compound `COc1cc(OC)cc(-c2cccc3c2OC(CN)C3)c1` (stereo not given), the cytotoxicity at 10 µM is -53%.

In the case of `Cc1c2c(C(F)F)cc(SCC(=O)O)nc2nn1C`, the cytotoxicity at 10 µM was -9.38%.

As to `CCn1nnc2cc(C(=O)N3CCCC3Cn3cc(C)cn3)ccc21` (stereo not given), the cytotoxicity at 10 µM is -9.8%.

As for `Cc1nc(C)c(CN2CCOC(CNc3cccnn3)C2)s1` (stereo not given), the cytotoxicity at 10 µM is -1.71%.

As to `CNC(=O)c1ccc(-c2ccccc2)n1C`, the cytotoxicity at 10 µM is -1.6%.

For the compound `CC(C)Cn1nccc1NC(=O)CN1CCOC(Cn2cccn2)C1` (stereo not given), the cytotoxicity at 10 µM was -12%.

As for `CC(C)N(Cc1cccnc1)C(=O)CNc1ccc(C#N)cc1`, the cytotoxicity at 10 µM is 1.44%.

Turning to `CS(=O)(=O)N1CCOC2(CCCN(c3cnccn3)C2)C1` (stereo not given), the cytotoxicity at 10 µM is -3.23%.

Turning to `NC(=O)C1CCN(C(=O)c2cccn2Cc2cccs2)CC1`, the cytotoxicity at 10 µM was -4.08%.

In the case of `CCC(C)n1cnc(S(=O)(=O)N(C)C)c1` (stereo not given), the cytotoxicity at 10 µM was -7.07%.

In the case of `CCN1CCC(CC(=O)NCC(O)c2ccc3ccccc3c2)CC1` (stereo not given), the cytotoxicity at 10 µM was -5.26%.

`O=C(c1cc2c([nH]c1=O)CCC2)N1CCCC1c1cccnc1` (stereo not given): the cytotoxicity at 10 µM is -5.79%.

Consider `CC(C)(C)C(=O)NCC(=O)NCC1CCCS1` (stereo not given), for which the cytotoxicity at 10 µM was 3.46%.

As for `Cc1nccnc1N1C[C@H](NC(=O)CNS(C)(=O)=O)[C@@H](C2CC2)C1`, the cytotoxicity at 10 µM is -10.3%.

`CC(C)CN1CCCC12CCN(c1nncs1)C2` (stereo not given): the cytotoxicity at 10 µM amounted to 1.81%.

As for `CCOCCN1CCN(CC2(O)CCCCC2)CC1`, the cytotoxicity at 10 µM was determined as 1.34%.

As to `CC(NC(=O)CN(C)S(C)(=O)=O)c1ccc(F)cc1` (stereo not given), the cytotoxicity at 10 µM is -4.36%.

Turning to `CC(C)OCc1ncn2c1CN(Cc1ccc(F)cc1)CCC2`, the cytotoxicity at 10 µM worked out at 1.39%.

As for `O=C(C1SCCc2ccccc21)N1CCC(O)CC1` (stereo not given), the cytotoxicity at 10 µM is 0.0013%.

`CCNc1ncc(C(=O)NC2CCC(n3cnnc3)CC2)cn1` (stereo not given): the cytotoxicity at 10 µM amounted to 9.45%.

Regarding `COc1ccccc1CCN1CCCC(CN(C)Cc2cc(C)n[nH]2)C1` (stereo not given), the cytotoxicity at 10 µM was -4.52%.

Turning to `CN1C(=O)C(c2cccnc2)CC12CCN(C(=O)c1ccc[nH]1)CC2` (stereo not given), the cytotoxicity at 10 µM was -0.19%.

Regarding `Cc1c[nH]nc1C1CCCCN1C(=O)CNS(C)(=O)=O` (stereo not given), the cytotoxicity at 10 µM is -9.19%.

In the case of `CCC(NCc1ccccc1C)c1ccccc1OCC(=O)NC` (stereo not given), the cytotoxicity at 10 µM was determined as 16.9%.

On to `COc1ccc(-c2noc(-c3ccc(N4CCC[C@H]4CO)nc3)n2)cc1`, for which the cytotoxicity at 10 µM worked out at 11.1%.

`COC(=O)CC(c1ccc(O)c(Cl)c1)c1oc(C)cc(=O)c1O` (stereo not given): the cytotoxicity at 10 µM is -8.59%.

As to `O=C1N(c2ccsc2)CCC12CCCN(Cc1cccnc1)C2` (stereo not given), the cytotoxicity at 10 µM was -128%.

For the compound `CN1C(=O)Cc2cc(-c3csc(CCN4CCOC4=O)n3)ccc21`, the cytotoxicity at 10 µM was -11.5%.

Take `CC1CN(C)c2ccccc2CN1C(=O)NCc1ccon1` (stereo not given): the cytotoxicity at 10 µM turned out to be 7.36%.

For the compound `COc1cc(N2C[C@H]3CCC[C@@H](CN(C)C4CC4)[C@H]3C2)ncn1`, the cytotoxicity at 10 µM is -73%.

Take `CS(=O)(=O)CCC(=O)NC1(c2cccc(C(F)(F)F)c2)CCC1`: the cytotoxicity at 10 µM is -40.1%.

Take `CCC1=N[C@@]2(CC[C@@H]3CN(C(=O)NCc4cccc(F)c4)C[C@@H]32)C(=O)N1`: the cytotoxicity at 10 µM was -69.4%.

Turning to `Cc1nc(C)n(CC2CCCN2Cc2nc(C3CC3)no2)n1` (stereo not given), the cytotoxicity at 10 µM is -12.5%.

For `CCC(CN1CCCC1)NC(=O)Cc1c(C)[nH]c2c(C)cc(C)cc12` (stereo not given), the cytotoxicity at 10 µM came out at 14.6%.

Consider `CC1C(=O)Nc2cccnc2N1S(=O)(=O)c1ccc(C#N)c(Cl)c1` (stereo not given), for which the cytotoxicity at 10 µM is -6.75%.
